From PubChem
SUMO1-SIM PPI: SUMO1-SIM interaction modulation; AID 602429; SUMO1 binding to a labelled peptide, TR-FRET, 1 h; inhibition, % at 20 µM; P63165; 0.33% of 360,000 active; in the data active = inhibition above about 37%
Target sequence (P63165 whole entry, looked up): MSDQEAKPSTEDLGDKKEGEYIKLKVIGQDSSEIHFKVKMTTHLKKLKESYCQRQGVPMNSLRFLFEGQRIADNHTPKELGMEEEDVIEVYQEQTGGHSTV
LMPTP inh: LMPTP (human) inhibition | P24666 | recombinant LMPTP-A, OMFP fluorogenic substrate, fluorescence intensity | inhibition, % at 20 µM | 0.22% of 360,000 active;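 active = compounds that cut the enzyme signal by at least half of the control window in the single-dose screen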;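 note: plate controls were DMSO wells with enzyme plus substrate for no effect and substrate without enzyme for full effect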
Target sequence (P24666 whole entry, looked up): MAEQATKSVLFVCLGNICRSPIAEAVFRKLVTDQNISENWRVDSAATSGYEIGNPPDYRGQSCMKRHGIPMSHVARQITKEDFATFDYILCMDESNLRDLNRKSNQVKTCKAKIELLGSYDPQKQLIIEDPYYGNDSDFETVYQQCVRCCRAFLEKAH
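Buffer or medium: Bis-Tris pH 6.0, DTT, detergent; Assay system: LMPTP-A enzyme; Quantity: 0.625 nM enzyme; Detection: endpoint fluorescence intensity; Times: 50 min dark incubation at room temperature; Controls: substrate-only low control, DMSO enzyme-plus-substrate high control; Doses: single 20 µM dose; Read-out: percent inhibition versus substrate-only and uninhibited controls; Reagent: 400 µM OMFP.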
STEP inh: STEP (human) phosphatase inhibition | P54829 | recombinant STEP, OMFP fluorogenic substrate, fluorescence | inhibition, % at 20 µM | 0.25% of 360,000 active | AID 588621;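 active = inhibition at 20 µM, scaled per plate between control wells, above about 37%, limit read from the data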;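 note: 0% = DMSO with enzyme and substrate and 100% = substrate only without enzyme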
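System: STEP (striatal-enriched tyrosine phosphatase) enzyme, cell-free; medium: Bis-Tris pH 6.0 buffer with DTT, detergent; dosing: 20 µM, 1% DMSO; times: reaction 20 min, ambient temperature; detection: fluorescence, 480/540 nm; read-out basis: normalized % inhibition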
DNMT1 block: DNMT1 (human) enzyme inhibition; P26358; 0.83% of 360,000 active; inhibition (reported as % activation of signal), % at 10 µM; DNMT1 molecular beacon, Hinp1I cleavage, fluorescence; AID 588458; in the data active = inhibition above about 50%
Scp1 inh: blocks human Scp-1 phosphatase activity; Q9GZU7; 0.88% of 340,000 active; Recombinant Scp1, phosphopeptide, malachite green phosphate absorbance; inhibition, % at 20 µM;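 active = inhibition above about 50% at 20 µM, limit read from the data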;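 note: plate controls were DMSO wells with enzyme for no effect and wells lacking enzyme for full effect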
Target sequence (Q9GZU7 76-261 limits assumed): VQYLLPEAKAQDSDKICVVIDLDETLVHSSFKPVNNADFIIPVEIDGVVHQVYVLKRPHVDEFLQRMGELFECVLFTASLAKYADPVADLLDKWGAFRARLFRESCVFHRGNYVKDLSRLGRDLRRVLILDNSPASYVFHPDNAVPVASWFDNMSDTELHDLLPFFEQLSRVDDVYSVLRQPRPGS
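assay system = SCP-1 phosphatase catalytic domain, residues 76-261 | buffer or medium = 50 mM Tris acetate pH 5.5, 0.005% Tween-20, 10 mM MgCl2 | incubation = enzyme reaction 45 min at room temperature, colour 5 min, stabilisation 30 min | signal = Phosphate-binding colour reagent, absorbance read at 630 nm | measure = % inhibition at 20 µM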
Scp-1 conf: Scp-1 (human) inhibition, single-dose confirmed | shares compounds with Scp1 inh | recombinant SCP-1 catalytic domain, phosphate release, malachite green absorbance | inhibition, % at 20 µM | 61% of 2,500 active | AID 540281;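 note: plate controls were DMSO with enzyme for no effect and buffer wells lacking enzyme for full effect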
Scp-1 MG ctr: colorimetric interference in Scp-1 counter-screen; 2,500 tested, under 10 active; shares compounds with Scp1 inh; apparent inhibition (interference), % at 20 µM; Colorimetric interference counterscreen, malachite green absorbance 630 nm;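 note: compounds added after enzyme reaction finished so only phosphate colour detection is probed; plate controls were DMSO wells with completed Scp-1 reaction for no effect and substrate wells lacking enzyme for full effect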
Scp1 DSF: Scp-1 (human) binding by thermal shift. shares compounds with Scp1 inh. Recombinant SCP1, Sypro Orange thermal shift Tm. thermal shift relative to vanadate control, % at 40 µM. 25% of 1,500 active. AID 540329;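 active = substances whose mean melting-temperature shift, as a percentage of the reference inhibitor's shift, reaches about 5.3%, limit read from the data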;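 note: 0% = Tm of DMSO wells and 100% = Tm with sodium orthovanadate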
An asterisk follows results filed as active; . = not tested or not shown. Hits are enriched below; roughly 1.7% of the tested compounds scored in any of these assays.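 Rule for the calls, unless noted: active = inhibition of at least 30% at 20 µM; inactive = the rest.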

SMILES	SUMO1-SIM PPI	LMPTP inh	STEP inh	DNMT1 block	Scp1 inh	Scp-1 conf	Scp-1 MG ctr	Scp1 DSF
COc1cc(/C=C(\C#N)C(=O)Nc2cccc(C(=O)O)c2)ccc1OCc1ccc(F)cc1	8.9	0.9	1.8	3.0	55.7*	26.8	-26.6	.
O=C(O)/C=C/C(=O)Nc1ccc(NC(=O)c2ccccc2)c(Cl)c1	6.2	1.5	2.7	1.0	72.9*	1.1	-7.9	.
O=C(Nc1ccccc1)Nc1nnc(-c2ccccc2)s1	1.4	-1.8	0.0	20.2	0.9	.	.	.
CC(C)(C)c1ccc(C(=O)N2CCC2(C)C(=O)NCc2cccc3ccccc23)cc1 (stereo not drawn)	-3.6	3.7	1.3	12.2	.	.	.	.
Nc1c(C(=O)OCC(=O)Nc2cccc([N+](=O)[O-])c2)[nH]c(=O)[nH]c1=O	3.3	33.2	9.2	-2.8	66.7*	65.4*	-0.8	6.1*
C=CCn1c(C)c(/C=C/c2cc[n+](C)cc2)c2ccccc21	-149.6	5.1	-13.3	13.8	10.5	.	.	.
CCCCNC(=S)N(CCCN(C)C)Cc1cc2cc3c(cc2[nH]c1=O)OCO3	2.6	-2.1	2.0	-4.5	-2.0	.	.	.
O=C(Nc1cc([N+](=O)[O-])ccc1O)c1ccc2c(c1)C(=O)N(Cc1ccco1)C2=O	1.0	5.6	6.5	10.9	54.7*	25.0	-15.9	.
NS(=O)(=O)c1ccc(NC(=S)Nc2ccc(F)c(F)c2)cc1	-3.7	-1.4	-2.6	2.2	59.5*	-2.2	-10.9	.
COc1ccc(NC(=O)CN2C(=O)CSC(C)C2=O)cc1 (stereo not drawn)	1.9	-0.1	1.6	0.2	-5.2	.	.	.
COc1ccc(OC2(C)CCN(Cc3ccccc3OC(F)F)C2)cc1 (stereo not drawn)	1.2	-1.0	1.5	3.0	.	.	.	.
COc1ccc2ccccc2c1C(=O)/C=C\c1ccoc1	-0.8	2.7	-1.3	2.5	-12.2	.	.	.
O=[N+]([O-])c1ccc2[nH]ccc2c1	-19.4	-2.7	.	.	.	.	.	.
Cn1c(NC(=O)c2ccc(C(C)(C)C)cc2)cc(=O)n(C)c1=O	1.7	0.6	2.0	2.6	-6.6	-20.6	-12.8	.
COc1ccc(CNC(=O)C2CCN(S(=O)(=O)c3ccc4c(c3)N(C(C)=O)CCO4)CC2)cc1	0.3	-0.2	4.0	3.5	2.7	.	.	.
CCOc1cc(C(=O)N(C)Cc2cc3cc(OC)ccc3[nH]c2=O)cc(OCC)c1OCC	-3.0	-0.9	-0.7	-0.2	15.5	.	.	.
CCOP(=O)(OCC)c1nc(-c2ccc(Cl)cc2Cl)oc1N1CCOCC1	1.8	1.9	-0.8	-2.5	-12.9	.	.	.
COc1ccc(/C(C)=N/NC(=O)CNC(=O)/C=C\c2ccco2)cc1	-4.0	-0.8	-0.5	18.6	81.5*	64.5*	-11.8	-5.5
CCN(CC)CCOC(=O)c1ccc(NC(=O)c2ccc(Cl)c(S(=O)(=O)N3CCCCCC3)c2)cc1	-2.1	0.0	-0.7	3.9	2.9	.	.	.
CON=C(C(=O)NC1C(=O)N2C(C(=O)O)=C(CSc3nc(=O)c(=O)[nH]n3C)CSC12)c1csc(N)n1 (stereo not drawn)	32.9	0.7	10.8	46.9	64.6*	51.9*	-10.9	3.2
CC(OC(=O)CNC(=O)c1sc2ccccc2c1Cl)c1ccccc1 (stereo not drawn)	-3.7	2.5	6.0	-0.6	-12.0	.	.	.
O=C(NN=C1CCCC1)c1cc(O)cc(O)c1	37.7	7.2	11.9	8.2	52.0*	53.5*	-1.0	-7.9
O=C(CSc1cccc[n+]1[O-])Nc1cc([N+](=O)[O-])ccc1Cl	-23.3	-1.8	-2.3	6.3	-3.0	.	.	.
CSc1ccccc1NC(=O)COC(=O)c1ccc(-n2nc(C)cc2C)cc1	2.4	0.5	1.2	1.0	-2.7	.	.	.
CCOC(=O)COc1ccccc1/C=N\NC(=O)c1cc2c(ccc3ccccc32)o1	-10.1	5.8	4.2	-4.8	83.7*	39.4*	-2.7	0.1
SMILES	SUMO1-SIM PPI	LMPTP inh	STEP inh	DNMT1 block	Scp1 inh	Scp-1 conf	Scp-1 MG ctr	Scp1 DSF
COC(=O)c1ccc(Cn2c(O)c(N=NC(N)=S)c3ccccc32)o1	-25.5	3.4	2.3	39.9	60.0*	-11.8	-20.5	.
O=C(NNC(=O)c1ccc(NC(=O)c2ccccc2)cc1)Nc1ccccc1	-1.2	13.6	5.5	14.1	51.2*	67.0*	-10.6	-11.7
Cn1c(NC(=O)CCC2CCCCC2)cc(=O)n(C)c1=O	9.2	1.1	0.3	-0.7	-9.1	-12.6	-13.4	.
COc1cccc(/C=C(/C#N)c2ccc(F)cc2)c1OCc1cccc(C(=O)O)c1	-8.3	0.5	-0.2	1.0	15.5	.	.	.
CCCCn1c(N)c(N(CCOC)C(=O)CN(C)S(=O)(=O)c2ccc(C)cc2)c(=O)[nH]c1=O	-1.0	-0.2	-0.9	-6.9	-3.9	.	.	.
O=C1NCCCC2c3c(cc(Br)c(O)c3Br)OC12N1CCCCC1 (stereo not drawn)	4.3	1.0	-2.2	1.3	57.1*	-9.0	-20.2	.
Cc1[nH]ccc(=O)c1OC1OC(CO)C(O)C(O)C1O (stereo not drawn)	0.6	1.2	-2.3	2.6	-0.2	.	.	.
CCOC(=O)[C@@H]1[C@H]2COc3cc(OC)ccc3[C@@H]2N2C(=O)N(c3ccc(Br)cc3)C(=O)[C@]12C	1.4	2.8	1.2	0.6	52.9*	-23.8	-12.8	.
CCN(CC)S(=O)(=O)c1cccc(NC(=O)COC(=O)/C=C/c2ccco2)c1	-2.9	-0.2	-1.6	3.9	10.5	.	.	.
O=C(N/N=C/c1ccccn1)c1cc(-c2ccc(Br)s2)[nH]n1	-0.9	1.4	33.6	33.7	67.2*	51.9*	-8.4	-12.7
C=CCn1c(SCCN2CCOCC2)nc2c1c(=O)[nH]c(=O)n2C	-4.6	-2.1	2.2	2.1	-4.2	.	.	.
O=C(NNC(=O)c1ccc(NC(=O)c2ccccc2)cc1)c1ccccc1	7.5	22.4	31.8	25.0	61.6*	1.4	-19.5	.
CC(=O)c1nc(-c2ccccc2)sc1C	-18.3	0.6	-1.3	0.5	-7.7	.	.	.
O=C(Nc1nnc(-c2ccc(Cl)s2)o1)C1CC1	-1.8	-0.2	-0.2	-0.7	56.5*	-26.6	-14.2	.
